In series [1] the target is Histone deacetylase 1 (Homo sapiens, UniProt Q13547). Kind of series: Inhibition of recombinant human C-terminal His6-FLAG-tagged HDAC1 (1 to end residues) expressed in sf9 insect cells using Boc-Lys(acetyl)-AMC as substrate incubated for 30 mins by fluorescence assay. The method in brief:
(§1)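 Two-step fluorogenic assay with recombinant HDAC1, 2, 3 or 6. Deacetylation of Boc-Lys(acetyl)-AMC is followed by trypsin conversion of the deacetylated product to a fluorescent signal.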

Series [2] concerns the target T1, Histone deacetylase 8 (Homo sapiens) (UniProt Q9BY41).
T1 sequence (whole entry): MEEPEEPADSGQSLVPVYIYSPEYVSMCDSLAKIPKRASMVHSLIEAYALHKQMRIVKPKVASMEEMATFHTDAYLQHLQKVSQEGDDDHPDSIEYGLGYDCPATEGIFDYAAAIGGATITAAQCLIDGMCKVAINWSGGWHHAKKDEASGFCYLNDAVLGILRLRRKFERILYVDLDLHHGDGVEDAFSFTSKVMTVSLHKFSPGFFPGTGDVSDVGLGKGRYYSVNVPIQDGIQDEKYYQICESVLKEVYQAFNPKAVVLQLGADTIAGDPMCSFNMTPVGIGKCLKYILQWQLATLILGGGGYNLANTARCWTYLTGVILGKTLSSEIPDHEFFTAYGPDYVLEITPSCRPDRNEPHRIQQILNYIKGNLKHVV
As to the kind of experiment: Inhibition of recombinant human N-terminal His6-SUMO-tagged C-terminal SII-tagged HDAC8 expressed in Escherichia coli (BL21) DE3 pLysS cells assessed as residual activity at 50 uM using BocLys(trifluoroacetyl)-AMC as substrate incubated for 30 mins by fluorescence assay relative to control. The method in brief: (§2)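 Catalytic-domain HDAC4 (His6-SUMO/SII-tagged) and full-length codon-optimized human HDAC8 were expressed in E. coli BL21 DE3 pLysS from pET14b. Both were assayed in a two-step fluorogenic format with Boc-Lys(trifluoroacetyl)-AMC, followed by trypsin development. Compounds were screened first at 50 µM for residual activity.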

Series [3] is described as follows: Cytotoxicity against HUVEC cells assessed as reduction in cell viability after 96 hrs by MTT assay. To be noted: human.
Series [4] concerns the target Histone deacetylase 2 (Homo sapiens, UniProt Q92769). As to the kind of experiment: Inhibition of recombinant human HDAC2 Boc-Lys(acetyl)-AMC as substrate incubated for 30 mins by fluorescence assay. The method in brief:
as §1

Series [5] concerns the target T2, Protein deacetylase HDAC6 (Homo sapiens, UniProt Q9UBN7).
T2 sequence (Q9UBN7 whole entry): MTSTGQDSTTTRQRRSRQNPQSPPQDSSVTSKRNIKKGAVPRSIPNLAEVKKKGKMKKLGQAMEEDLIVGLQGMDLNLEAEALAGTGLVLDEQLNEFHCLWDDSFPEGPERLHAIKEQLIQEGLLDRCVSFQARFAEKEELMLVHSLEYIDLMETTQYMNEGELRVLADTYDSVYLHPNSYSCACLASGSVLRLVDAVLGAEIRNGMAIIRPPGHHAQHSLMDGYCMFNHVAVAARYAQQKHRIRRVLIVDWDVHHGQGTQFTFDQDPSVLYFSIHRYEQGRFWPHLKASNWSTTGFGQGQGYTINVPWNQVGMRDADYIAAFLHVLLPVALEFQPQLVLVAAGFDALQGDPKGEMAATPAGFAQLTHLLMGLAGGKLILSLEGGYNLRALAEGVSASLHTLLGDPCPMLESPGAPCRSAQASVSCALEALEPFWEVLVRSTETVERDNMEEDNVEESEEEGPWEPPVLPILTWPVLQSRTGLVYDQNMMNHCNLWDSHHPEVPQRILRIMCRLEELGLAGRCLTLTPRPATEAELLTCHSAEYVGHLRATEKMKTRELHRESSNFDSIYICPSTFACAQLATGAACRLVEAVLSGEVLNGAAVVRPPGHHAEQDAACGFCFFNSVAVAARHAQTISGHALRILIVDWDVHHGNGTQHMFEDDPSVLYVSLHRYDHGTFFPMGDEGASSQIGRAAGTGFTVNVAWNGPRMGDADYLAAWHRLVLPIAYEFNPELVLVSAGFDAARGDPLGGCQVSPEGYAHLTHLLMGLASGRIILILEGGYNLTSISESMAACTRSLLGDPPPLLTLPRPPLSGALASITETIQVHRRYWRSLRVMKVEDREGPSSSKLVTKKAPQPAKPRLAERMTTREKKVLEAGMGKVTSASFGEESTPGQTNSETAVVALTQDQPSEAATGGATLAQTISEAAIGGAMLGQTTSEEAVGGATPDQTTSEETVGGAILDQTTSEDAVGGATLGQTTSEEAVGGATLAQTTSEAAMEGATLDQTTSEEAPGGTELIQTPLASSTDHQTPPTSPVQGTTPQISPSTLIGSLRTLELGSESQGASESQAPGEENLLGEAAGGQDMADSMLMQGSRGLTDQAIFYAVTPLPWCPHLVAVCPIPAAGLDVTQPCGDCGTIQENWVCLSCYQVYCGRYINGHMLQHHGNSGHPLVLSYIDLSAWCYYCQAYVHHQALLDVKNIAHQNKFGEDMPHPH
Kind of series: Inhibition of recombinant human HDAC6 using Boc-Lys(acetyl)-AMC as substrate incubated for 30 mins by fluorescence assay. The gist of the method: as §1

The target of series [6] is T3, Histone deacetylase 8 (Homo sapiens, UniProt Q9BY41).
T3 sequence (Q9BY41 whole entry): T1 sequence (whole entry)
Kind of series: Inhibition of recombinant human N-terminal His6-SUMO-tagged C-terminal SII-tagged HDAC8 expressed in Escherichia coli (BL21) DE3 pLysS cells using BocLys(trifluoroacetyl)-AMC as substrate incubated for 30 mins by fluorescence assay. The method in brief:
as §2

For series [7], the target named is Histone deacetylase 3/Nuclear receptor corepressor 2 (HDAC3/NCoR2) (Homo sapiens, UniProt O15379). As to the kind of experiment: Inhibition of C-terminal His-tagged recombinant human HDAC3 (1 to 428 residues)/N-terminal GST-tagged recombinant human NCoR2 (395 to 489 residues) co-expressed in baculovirus infected Sf9 cells using Boc-Lys(acetyl)-AMC as substrate incubated for 30 mins by fluorescence assay. The gist of the method:
as §1

Series [8] addresses Histone deacetylase 4 (Homo sapiens, UniProt P56524). As to the kind of experiment: Inhibition of recombinant human N-terminal His6-SUMO-tagged C-terminal SII-tagged HDAC4 expressed in Escherichia coli (BL21) DE3 pLysS cells using BocLys(trifluoroacetyl)-AMC as substrate incubated for 30 mins by fluorescence assay. The gist of the method:
as §2

A value given as a limit tells only on which side of the number the result lay.

Sequence of Histone deacetylase 1 (Q13547 whole entry): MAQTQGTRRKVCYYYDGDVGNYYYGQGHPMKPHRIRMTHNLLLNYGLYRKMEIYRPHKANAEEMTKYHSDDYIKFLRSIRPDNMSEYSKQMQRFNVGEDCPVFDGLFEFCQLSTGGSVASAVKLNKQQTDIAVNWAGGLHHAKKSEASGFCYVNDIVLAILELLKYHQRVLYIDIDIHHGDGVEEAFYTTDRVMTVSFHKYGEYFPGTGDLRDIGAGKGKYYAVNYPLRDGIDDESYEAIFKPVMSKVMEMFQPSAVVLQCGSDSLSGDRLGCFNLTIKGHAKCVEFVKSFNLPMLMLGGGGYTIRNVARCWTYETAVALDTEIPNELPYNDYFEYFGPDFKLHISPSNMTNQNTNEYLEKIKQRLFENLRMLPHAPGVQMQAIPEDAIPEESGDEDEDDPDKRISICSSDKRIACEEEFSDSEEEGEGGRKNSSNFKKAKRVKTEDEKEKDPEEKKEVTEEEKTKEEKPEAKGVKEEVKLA
Sequence of Histone deacetylase 3/Nuclear receptor corepressor 2 (HDAC3/NCoR2) (O15379 whole entry, the tested form may be a part): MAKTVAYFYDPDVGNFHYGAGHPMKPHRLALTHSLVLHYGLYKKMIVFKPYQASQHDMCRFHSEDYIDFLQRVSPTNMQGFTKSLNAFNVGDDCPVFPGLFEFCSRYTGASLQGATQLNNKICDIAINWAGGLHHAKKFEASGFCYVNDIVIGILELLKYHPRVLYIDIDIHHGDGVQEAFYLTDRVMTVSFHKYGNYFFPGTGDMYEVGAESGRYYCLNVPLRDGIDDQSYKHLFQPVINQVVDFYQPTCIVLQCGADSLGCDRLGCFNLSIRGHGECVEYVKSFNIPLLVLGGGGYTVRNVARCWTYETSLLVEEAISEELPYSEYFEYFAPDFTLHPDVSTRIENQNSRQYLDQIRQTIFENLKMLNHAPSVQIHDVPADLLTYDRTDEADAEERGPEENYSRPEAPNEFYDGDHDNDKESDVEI
Sequence of Histone deacetylase 3/Nuclear receptor corepressor 2 (HDAC3/NCoR2) (Q9Y618 whole entry, further chain, the tested form may be a part): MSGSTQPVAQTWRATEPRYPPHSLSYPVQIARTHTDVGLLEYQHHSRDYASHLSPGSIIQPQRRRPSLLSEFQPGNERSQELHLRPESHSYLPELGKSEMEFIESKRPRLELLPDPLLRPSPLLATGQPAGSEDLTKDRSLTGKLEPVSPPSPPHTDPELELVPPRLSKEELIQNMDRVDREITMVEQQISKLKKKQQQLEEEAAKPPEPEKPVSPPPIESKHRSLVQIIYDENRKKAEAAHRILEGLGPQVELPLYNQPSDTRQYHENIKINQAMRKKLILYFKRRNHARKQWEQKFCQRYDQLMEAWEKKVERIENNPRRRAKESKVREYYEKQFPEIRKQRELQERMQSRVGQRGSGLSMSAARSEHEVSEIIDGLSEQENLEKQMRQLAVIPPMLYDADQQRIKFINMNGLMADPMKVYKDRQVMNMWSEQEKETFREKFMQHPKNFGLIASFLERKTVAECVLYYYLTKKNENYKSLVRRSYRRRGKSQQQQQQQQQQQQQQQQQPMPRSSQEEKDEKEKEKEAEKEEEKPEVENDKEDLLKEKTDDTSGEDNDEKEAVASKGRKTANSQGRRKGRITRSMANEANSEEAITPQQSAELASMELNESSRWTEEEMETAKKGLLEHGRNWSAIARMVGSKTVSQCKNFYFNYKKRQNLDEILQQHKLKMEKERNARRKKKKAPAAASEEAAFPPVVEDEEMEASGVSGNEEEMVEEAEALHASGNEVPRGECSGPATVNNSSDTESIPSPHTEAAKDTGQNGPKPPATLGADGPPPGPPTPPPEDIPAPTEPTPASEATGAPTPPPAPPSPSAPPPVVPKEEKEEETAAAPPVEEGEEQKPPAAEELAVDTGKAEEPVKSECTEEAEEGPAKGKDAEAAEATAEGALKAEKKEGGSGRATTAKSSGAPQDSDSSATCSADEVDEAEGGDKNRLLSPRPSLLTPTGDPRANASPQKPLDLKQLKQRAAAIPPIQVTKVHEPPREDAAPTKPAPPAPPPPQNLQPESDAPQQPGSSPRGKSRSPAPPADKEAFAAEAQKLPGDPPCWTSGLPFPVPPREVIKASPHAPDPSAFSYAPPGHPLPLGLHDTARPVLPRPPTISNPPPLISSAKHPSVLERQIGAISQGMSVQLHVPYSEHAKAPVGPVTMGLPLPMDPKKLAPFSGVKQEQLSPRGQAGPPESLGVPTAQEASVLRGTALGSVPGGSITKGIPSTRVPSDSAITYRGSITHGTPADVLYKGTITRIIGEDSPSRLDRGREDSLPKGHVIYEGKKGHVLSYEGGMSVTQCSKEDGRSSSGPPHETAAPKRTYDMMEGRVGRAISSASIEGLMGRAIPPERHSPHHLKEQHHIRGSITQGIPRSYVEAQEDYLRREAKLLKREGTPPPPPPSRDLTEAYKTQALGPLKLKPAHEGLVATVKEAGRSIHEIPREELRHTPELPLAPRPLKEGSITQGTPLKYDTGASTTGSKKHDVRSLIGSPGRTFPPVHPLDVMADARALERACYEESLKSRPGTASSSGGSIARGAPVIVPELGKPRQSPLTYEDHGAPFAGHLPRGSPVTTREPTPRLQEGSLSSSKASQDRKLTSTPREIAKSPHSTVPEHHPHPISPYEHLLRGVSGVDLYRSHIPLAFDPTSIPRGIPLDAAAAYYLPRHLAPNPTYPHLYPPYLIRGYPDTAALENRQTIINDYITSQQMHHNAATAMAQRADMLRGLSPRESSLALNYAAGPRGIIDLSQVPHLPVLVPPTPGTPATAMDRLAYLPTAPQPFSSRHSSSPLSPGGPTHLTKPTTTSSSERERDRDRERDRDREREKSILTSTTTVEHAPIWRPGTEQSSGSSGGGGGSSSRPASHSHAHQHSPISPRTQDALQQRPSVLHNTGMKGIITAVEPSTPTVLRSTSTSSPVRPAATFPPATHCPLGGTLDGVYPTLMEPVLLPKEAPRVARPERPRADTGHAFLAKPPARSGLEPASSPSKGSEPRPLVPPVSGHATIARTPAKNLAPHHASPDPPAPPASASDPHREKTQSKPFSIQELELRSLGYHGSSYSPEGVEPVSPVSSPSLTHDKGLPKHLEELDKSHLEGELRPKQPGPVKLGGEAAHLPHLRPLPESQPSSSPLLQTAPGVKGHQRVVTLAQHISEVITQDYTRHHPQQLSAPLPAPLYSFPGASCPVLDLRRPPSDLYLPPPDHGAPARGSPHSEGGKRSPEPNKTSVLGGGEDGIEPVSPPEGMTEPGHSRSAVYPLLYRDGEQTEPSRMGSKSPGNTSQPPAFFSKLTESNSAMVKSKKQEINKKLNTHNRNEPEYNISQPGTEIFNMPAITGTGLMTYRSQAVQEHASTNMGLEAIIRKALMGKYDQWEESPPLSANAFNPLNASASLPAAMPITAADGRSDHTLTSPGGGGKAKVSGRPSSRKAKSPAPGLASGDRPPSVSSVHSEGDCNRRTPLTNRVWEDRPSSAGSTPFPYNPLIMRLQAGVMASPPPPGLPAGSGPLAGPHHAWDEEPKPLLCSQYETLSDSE
Sequence of Histone deacetylase 4 (P56524 whole entry): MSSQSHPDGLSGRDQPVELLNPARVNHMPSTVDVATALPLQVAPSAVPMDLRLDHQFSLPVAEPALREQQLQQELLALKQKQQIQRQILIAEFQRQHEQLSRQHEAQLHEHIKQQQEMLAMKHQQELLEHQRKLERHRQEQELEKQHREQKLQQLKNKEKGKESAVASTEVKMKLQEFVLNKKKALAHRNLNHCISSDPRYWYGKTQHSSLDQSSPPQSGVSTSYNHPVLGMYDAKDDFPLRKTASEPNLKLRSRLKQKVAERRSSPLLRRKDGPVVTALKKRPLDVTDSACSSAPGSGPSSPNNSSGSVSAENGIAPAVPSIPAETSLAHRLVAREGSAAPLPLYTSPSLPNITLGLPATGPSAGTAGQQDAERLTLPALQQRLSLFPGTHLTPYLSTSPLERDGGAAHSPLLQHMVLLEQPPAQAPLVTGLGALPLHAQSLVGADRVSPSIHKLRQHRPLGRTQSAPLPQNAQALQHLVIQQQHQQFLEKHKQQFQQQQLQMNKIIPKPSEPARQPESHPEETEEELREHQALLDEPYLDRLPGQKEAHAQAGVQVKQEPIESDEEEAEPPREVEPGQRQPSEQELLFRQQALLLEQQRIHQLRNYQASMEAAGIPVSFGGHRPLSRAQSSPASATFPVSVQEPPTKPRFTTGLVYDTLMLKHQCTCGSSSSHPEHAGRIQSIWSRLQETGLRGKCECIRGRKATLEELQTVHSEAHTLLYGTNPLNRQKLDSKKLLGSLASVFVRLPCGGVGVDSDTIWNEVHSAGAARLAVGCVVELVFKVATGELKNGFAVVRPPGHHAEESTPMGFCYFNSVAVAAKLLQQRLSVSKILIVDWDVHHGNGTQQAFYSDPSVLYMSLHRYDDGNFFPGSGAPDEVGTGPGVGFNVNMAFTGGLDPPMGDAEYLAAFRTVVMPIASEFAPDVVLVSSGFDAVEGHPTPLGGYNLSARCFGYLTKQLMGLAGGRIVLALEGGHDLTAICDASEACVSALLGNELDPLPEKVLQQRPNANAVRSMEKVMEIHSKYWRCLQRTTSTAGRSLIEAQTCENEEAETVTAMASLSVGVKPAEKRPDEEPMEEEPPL
Sequence of Histone deacetylase 2 (Q92769 whole entry): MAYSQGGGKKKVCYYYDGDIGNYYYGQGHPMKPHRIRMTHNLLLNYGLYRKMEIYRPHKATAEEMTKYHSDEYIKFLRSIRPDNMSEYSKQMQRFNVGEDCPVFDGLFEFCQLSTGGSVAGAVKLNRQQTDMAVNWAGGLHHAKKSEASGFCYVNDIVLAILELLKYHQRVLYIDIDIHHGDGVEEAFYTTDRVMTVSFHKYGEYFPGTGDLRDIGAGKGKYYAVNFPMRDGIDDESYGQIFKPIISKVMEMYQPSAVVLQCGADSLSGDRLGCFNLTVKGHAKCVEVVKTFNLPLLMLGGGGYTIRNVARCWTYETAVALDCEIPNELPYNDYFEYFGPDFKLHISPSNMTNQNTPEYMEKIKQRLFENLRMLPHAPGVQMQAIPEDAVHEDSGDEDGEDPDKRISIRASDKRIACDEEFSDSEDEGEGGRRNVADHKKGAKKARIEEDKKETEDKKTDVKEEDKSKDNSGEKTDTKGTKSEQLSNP

Take `O=C1NC(=O)/C(=C\c2ccc(OCC(=O)N3N=C(c4ccc(F)cc4)CC3c3ccc(Cl)c(Cl)c3)cc2)S1` (centres undefined): the IC50 (commonly the concentration at which inhibition is half-maximal) in series [1] came to 11 µM; in series [4], 21 µM; in series [5] it was 13 µM; in series [6] it was 25 µM; in series [7], 11 µM; in series [8], 0.8 µM. In series [2], the Activity was found to be 22%. In series [3], the half-inhibitory concentration (IC50) at 96 h amounted to 2 µM.

As for `O=C1NC(=O)/C(=C\c2ccc(OCC(=O)N3N=C(c4ccc(F)cc4)CC3c3ccco3)cc2)S1` (centres undefined), the IC50 in series [1] was above 50 µM; in series [4], above 50 µM; in series [5], 7.6 µM; in series [6] it was above 50 µM; in series [7], above 50 µM; in series [8] it was 0.88 µM. For the same compound, the Activity in series [2] was 45%. Further, the IC50 at 96 h in series [3] stood at 0.7 µM.

Take `O=C1NC(=O)/C(=C\c2ccc(OCC(=O)N3N=C(c4ccccc4)CC3c3ccc(Cl)c(Cl)c3)cc2)S1` (centres undefined): the IC50 is 4.9 µM in series [1]; 13 µM in series [4]; 39 µM in series [5]; 10 µM in series [6]; 9.1 µM in series [7]; 0.7 µM in series [8]. Besides, in series [2], the Activity amounted to 9.4%. Further, the 50% inhibitory concentration (IC50) at 96 h in series [3] was above 10 µM.

The record behind these values is ChEMBL document CHEMBL5120742, “Multi-target weapons: diaryl-pyrazoline thiazolidinediones simultaneously targeting VEGFR-2 and HDAC cancer hallmarks” (RSC Med Chem, 2021).
